Assays:
[1] = Antioxidant activity assessed as protection against peroxyl radical-induced alkaline phosphatase oxidation by fluorimetric assay; assay type: functional
Method in brief: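 Microplate assay on pure compounds measuring protection of alkaline phosphatase (ALP) against peroxyl radical-induced loss of activity. EC50 is the antioxidant concentration that protects ALP to 50% from this loss, reported as pEC50.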

[2] = test system: Radical scavenging activity; test: Antioxidant activity assessed as ratio of drug concentration to DPPH concentration causing 50% DPPH radical scavenging activity […]; assay type: functional
[3] = test system: Plasmodium falciparum; test: Antiplasmodial activity against chloroquine-sensitive Plasmodium falciparum 3D7 by [3H]hypoxanthine incorporation assay; assay type: functional, organism-based

Row | SMILES | EC50 [1] [µM] | Ratio [2] | IC50 [3] [µM]
1 | O=c1c(O)c(-c2ccc(O)c(O)c2)oc2cc(O)cc(O)c12 [QUERCETIN] | 1 | 0.092 | –
2 | O=C(/C=C/c1ccc(O)c(O)c1)O[C@@H]1[C@@H](O)[C@H](c2c(O)cc3oc4cc(O)c(O)cc4c(=O)c3c2O)O[C@H](CO)[C@H]1O | 1.18 | 0.1 | –
3 | O=C(/C=C/c1ccccc1)O[C@@H]1[C@@H](O)[C@H](c2c(O)cc3oc4cc(O)c(O)cc4c(=O)c3c2O)O[C@H](CO)[C@H]1O | 0.98 | 0.16 | –
4 | O=C(/C=C/c1ccc(O)cc1)O[C@@H]1[C@@H](O)[C@H](c2c(O)cc3oc4cc(O)c(O)cc4c(=O)c3c2O)O[C@H](CO)[C@H]1O | 0.83 | 0.16 | 18.1
5 | O=C(O[C@@H]1[C@@H](O)[C@H](c2c(O)cc3oc4cc(O)c(O)cc4c(=O)c3c2O)O[C@H](CO)[C@H]1O)c1ccc(O)cc1 | 0.98 | 0.11 | 26.5
6 | O=C(/C=C/c1ccc(O)cc1)OC[C@H]1O[C@@H](c2c(O)cc3oc4cc(O)c(O)cc4c(=O)c3c2O)[C@H](O)[C@@H](O)[C@@H]1O | 1.48 | 0.23 | > 38.2
7 | O=c1c2cc(O)c(O)cc2oc2cc(O)c([C@@H]3O[C@H](CO)[C@@H](O)[C@H](O)[C@H]3O)c(O)c12 [MANGIFERIN] | 1.26 | 0.12 | 23.8
